Assay outcomes deposited in PubChem by Broad Institute.
SIRT5 block: inhibitors of human sirtuin-5 desuccinylase. Purified SirT5, succinyl-peptide AMC, trypsin-coupled fluorescence. inhibition, % at 15 µM. Q9NXA8. AID 652115. 1.1% of 330,000 active; in the data active = inhibition above about 15%; inconclusive = no clear call, values can overlap the other calls
Target sequence (Q9NXA8 whole entry, looked up): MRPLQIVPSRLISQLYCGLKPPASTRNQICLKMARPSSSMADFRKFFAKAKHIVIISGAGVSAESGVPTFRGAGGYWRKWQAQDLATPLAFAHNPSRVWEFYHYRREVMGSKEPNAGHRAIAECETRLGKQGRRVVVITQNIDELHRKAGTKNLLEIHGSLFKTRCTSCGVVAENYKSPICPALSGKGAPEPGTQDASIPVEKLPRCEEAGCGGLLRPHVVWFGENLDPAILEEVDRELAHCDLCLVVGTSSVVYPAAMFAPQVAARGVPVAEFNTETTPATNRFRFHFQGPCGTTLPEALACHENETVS
Xi reactivation: reactivates the inactive X chromosome in mouse fibroblasts | XiGFP mouse fibroblasts, % GFP-positive cells imaging, 3 d; cells co-treated with 5-aza-dC sensitizer; scaled so ellipticine positive control = 100% | activation, % at 7.58 µM | 0.055% of 360,000 active | AID 743238;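 active = mean normalized replicate activation at least 10% and every replicate at or above 10%; inconclusive = only one of the two criteria met; inactive = mean below 10% and not all replicates reach 10%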
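Assay system – SV40-immortalized XiGFP fibroblast cells, line 68-5-11 · Buffer or medium – DMEM supplemented with 5-aza-dC as sensitizing agent · Dosing – one concentration, pinned · Benchmarks – positive control ellipticine, 6 µM final · Times – 3 days compound exposure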
FGF22 binding: FGF22 (human) thermal shift binding; AID 651658; 1.5% of 340,000 active; activity (Tm shift, normalised), % at 9.99 µM; Q9HCT0; recombinant FGF22 thermal shift, SYPRO orange fluorescence; percent of sucrose octasulfate shift, DMSO zero;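 active = mean Tm shift, scaled 0 neutral to 100 positive control, at about 1.3% or above, every replicate too, limit read from the data; inconclusive = no clear call, values can overlap the other calls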
Target sequence (Q9HCT0 whole entry, looked up): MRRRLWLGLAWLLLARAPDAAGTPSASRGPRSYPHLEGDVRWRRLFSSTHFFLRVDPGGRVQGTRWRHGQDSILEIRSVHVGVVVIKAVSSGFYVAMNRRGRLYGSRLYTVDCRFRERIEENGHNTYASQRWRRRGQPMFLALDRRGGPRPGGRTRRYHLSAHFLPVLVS
ARNT TACC3 PPI: disrupts binding between human ARNT and TACC3. AlphaScreen His-ARNT PAS-B/GST-TACC3 binding, luminescence; TACC3 fragment carries E629A point mutation. inhibition, % at 9.99 µM. 0.66% of 390,000 active. AID 623870;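 active = mean inhibition of replicates at least 50% and at least half of replicates each reaching 50%; inconclusive = half or more replicates reach 50% but mean below 50%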
FN deposition inh: fibronectin deposition inhibition; AH1F fibroblasts, Alexa488-fibronectin deposition fluorescence, overnight; inhibition, % at 12.6 µM; 0.086% of 350,000 active;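 active = mean inhibition across replicates of 30% or more, regardless of how many single replicates reach that level; inconclusive = mean under 30% yet at least half of replicates reach 30%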
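Assay system: AH1F fibroblasts assembling fluorescent fibronectin matrix; Amount: 10000 AH1F cells per well; Buffer or medium: DMEM, 2% serum; Probe or stimulus: Alexa488-fibronectin, 24 nM final in well; Doses: single compound dose, delivered by pin transfer; Incubation: 1 h adhesion, overnight exposure; Measured by: fluorescence 485/525 nm; Read-out: fibronectin deposition inhibition.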
DENV2 CPE: inhibitors of DENV2 cytopathic effect. DENV2-infected cells, cytopathic effect rescue, plate reader. CPE inhibition, % at 9.99 µM. 1.7% of 350,000 active; in the data active = CPE inhibition above about 20%, passing the limit was not always enough; inconclusive = no clear call, values can overlap the other calls; tested in BHK-21 cells
Large screens that a line does not name were inactive. A selection: hits, their analogues and other compounds. The true share with any hit is near 3.8%.

C[C@H]1CCCCO[C@H](CN(C)Cc2ccc(C(F)(F)F)cc2)[C@@H](C)CN([C@@H](C)CO)C(=O)c2cc(NS(=O)(=O)c3ccc(Cl)cc3)ccc2O1	SIRT5 block 19
COc1ccc(NC(=O)Nc2ccc3c(c2)[C@H]2C[C@@H](CC(=O)NCC4CC4)O[C@@H](CO)[C@H]2O3)cc1	none
C[C@H](CO)N1C[C@H](C)[C@H](CN(C)C(=O)Nc2ccc(F)cc2)Oc2ccc(N(C)C)cc2C1=O	none (no result: SIRT5 block, ARNT TACC3 PPI, FN deposition inh)
CCCn1c(N)c(C(=O)CN(C)CC(=O)Nc2cc(C)ccc2C)c(=O)[nH]c1=O	DENV2 CPE 51.1 (no result: ARNT TACC3 PPI)
O=C(Nc1ccc2nn(-c3ccc(F)cc3)nc2c1)c1cccnc1	FGF22 binding 43.5
O=C(Nc1ccc(Cl)cn1)c1ccccc1[N+](=O)[O-]	FGF22 binding 43.1 (no result: ARNT TACC3 PPI)
COc1ccc(-c2oc3ccccc3c2C#Cc2cncn2C)cc1	DENV2 CPE 70 (no result: ARNT TACC3 PPI)
Nc1ccc(-c2cc3ccccc3c(=O)o2)cc1	DENV2 CPE 67 (no result: SIRT5 block)
Cc1sc2nc(CN3CCCC3)nc(N3CCN(C(=O)c4ccco4)CC3)c2c1C	FGF22 binding 44 (no result: DENV2 CPE)
C[C@@H]1CN([C@H](C)CO)C(=O)c2c(c3ccccc3n2C)-c2ccccc2CO[C@H]1CN(C)C(=O)Nc1ccc(-c2ccccc2)cc1	none (no result: ARNT TACC3 PPI)
COc1ccc(-c2c(C)[nH]n3c(=O)c(Cc4ccccc4)c(C)nc23)cc1OC	ARNT TACC3 PPI 87
CNC(=O)CSc1nc2c([nH]c3ccccc32)c(=O)n1CCOC	FGF22 binding 44
O=C(COC(=O)c1cc(Br)ccc1Cl)NC(=O)NCc1ccccc1	FGF22 binding 44
O=C1C=CCC(/C=C/c2ccccc2)O1 (configuration not stated)	FGF22 binding 43.7 (no result: ARNT TACC3 PPI, DENV2 CPE)
C[C@@H]1CN([C@@H](C)CO)C(=O)Cc2cc(NC(=O)CCN3CCOCC3)ccc2O[C@@H]1CN(C)Cc1ccncc1	SIRT5 block 16 (no result: FN deposition inh)
O=C(C1CCC1)N1CC2(C1)[C@H](c1ccccc1)[C@H](CO)N2CC1CCCC1	none (no result: FGF22 binding, ARNT TACC3 PPI, FN deposition inh)
CC(C)c1ccc(NC(=O)CN2C(=O)NC(Cc3c[nH]c4ccccc34)C2=O)cc1 (configuration not stated)	none
Nc1nonc1-n1nnc(C(=O)N/N=C/c2ccccn2)c1CNc1ccccc1	ARNT TACC3 PPI 46.6
COc1ccc(S(=O)(=O)N(C)C[C@@H]2Oc3ccc(NS(=O)(=O)c4c(C)noc4C)cc3CC(=O)N([C@@H](C)CO)C[C@H]2C)cc1	none (no result: FN deposition inh)
C[C@@H]1CN([C@H](C)CO)C(=O)Cc2cc(NC(=O)C3CC3)ccc2O[C@@H]1CN(C)S(=O)(=O)c1ccc(Cl)cc1	none
COc1ccc(C#Cc2ccc([C@H]3[C@@H](CO)N4CCCCN(Cc5ccccc5F)C[C@H]34)cc2)cc1	none
CNC[C@H]1Oc2cc(C#CC3(O)CCCC3)ccc2S(=O)(=O)N([C@@H](C)CO)C[C@@H]1C	none
Cc1ccc2nc(SCc3nc4cc(Cl)ccc4c(=O)[nH]3)[nH]c2c1	FGF22 binding 43.1
O=C1NCCN(Cc2ccc(Cl)c(F)c2)C1CC(=O)N1CCCO1 (configuration not stated)	FGF22 binding 43 (no result: ARNT TACC3 PPI)
COc1ccc(S(=O)(=O)Nc2c(C)nc3nc[nH]n3c2=O)cc1	FGF22 binding 43.2
CC(=O)N(C)C[C@H]1Oc2c(N)cccc2C(=O)N(C)C[C@H]1C	none (no result: SIRT5 block, FGF22 binding, ARNT TACC3 PPI, DENV2 CPE)
COc1cccc(S(=O)(=O)N[C@H]2CC[C@H](CCn3cc(-c4ccccn4)nn3)O[C@@H]2CO)c1	DENV2 CPE inconclusive (no result: ARNT TACC3 PPI, FN deposition inh)
C[C@H](CO)N1C[C@H](C)[C@@H](CN(C)C(=O)CCC(F)(F)F)OCCCC[C@H](C)Oc2ccc(NS(=O)(=O)c3ccc(Cl)cc3)cc2C1=O	none
C[C@@H]1CN([C@H](C)CO)C(=O)c2cc(NC(=O)Nc3ccc(F)cc3)ccc2O[C@@H](C)CCCCO[C@H]1CN(C)C(=O)NC1CCCCC1	DENV2 CPE 21
COc1ccc(C(=O)Nc2ccnn2C2CCN(C(=O)c3cnsn3)CC2)cc1	DENV2 CPE 40
CCC(=O)N1[C@@H]2Cn3c(cccc3=O)[C@H]1[C@@H](C(=O)NC1CCCC1)[C@@H]2CO	none (no result: FGF22 binding, ARNT TACC3 PPI)
Cc1nc2sc3c(NCc4ccco4)ncnc3c2c2c1COC(C)(C)C2	none (no result: SIRT5 block, Xi reactivation, FGF22 binding, FN deposition inh, DENV2 CPE)
